Calls of active or inactive are those of the source. The rule behind the calls is not given here.
Legend:
[1] = AUC (0 to infinity) in Wistar rat plasma at 3 mg/kg, iv; type: ADME, organism-based; design: dose 3 mg/kg, route intravenous, time infinity
Procedure, shortened: (§1)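 Wistar rats given an intravenous bolus of 3 mg/kg in 5% solutol solution. Plasma sampled at eight time points over 24 h. Drug quantified by LC-MS/MS against an internal standard. C0h is the concentration immediately after dosing; AUC0-inf, clearance, t1/2 and Vdss were also derived.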

[2] = test system: Rattus norvegicus; assay: Stimulation of fat oxidation in Wistar rat assessed as decrease in respiratory quotient at 50 mg/kg, po administered 2 hrs before lipid load; type: functional, organism-based; design: dose 50 mg/kg
Procedure, shortened: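 Female Wistar rats housed singly in calorimetry cages, acclimated at least 12 h. Dosed orally with 50 mg/kg or vehicle. Two hours later, oral 10 mL/kg 20% Lipofundin MCT (2 g fat/kg) or PBS. O₂ and CO₂ measured every 17 min per cage for 1 min. RQ is CO₂ production/O₂ consumption.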

[3] = Clearance in Wistar rat plasma at 3 mg/kg, iv; type: ADME, organism-based; design: dose 3 mg/kg, route intravenous; procedure, shortened: as §1
[4] = Inhibition of N-terminal His-tagged rat recombinant ACC2 expressed in high five insect cells by ATP consumption assay
[5] = Cmax in Wistar rat liver at 10 mg/kg, po; type: ADME, organism-based; design: dose 10 mg/kg, route oral
Procedure, shortened: (§2)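 Female Wistar rats given a single oral dose of 10 mg/kg in 10% DMSO. Plasma and liver sampled at eight time points over 24 h, three animals killed per time point. Drug levels measured by LC-MS/MS with an internal standard. […] Values are means ± SD (n = 3).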

[6] = Tmax in Wistar rat liver at 10 mg/kg, po; type: ADME, organism-based; design: dose 10 mg/kg, route oral; procedure, shortened: as §2
[7] = Half life in Wistar rat plasma at 3 mg/kg, iv; type: ADME, organism-based; design: dose 3 mg/kg, route intravenous; procedure, shortened: as §1
[8] = Ratio of AUC (0 to infinity) in liver to plasma of Wistar rat at 10 mg/kg, po; type: ADME, organism-based; design: dose 10 mg/kg, route oral
Procedure, shortened: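 Female Wistar rats received a single oral 10 mg/kg dose in 10% DMSO. Plasma and liver were sampled at eight time points over 24 h, with three animals killed per time point. Drug levels were measured by LC-MS/MS against an internal standard. Liver/plasma ratio was calculated from AUC0-inf.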

[9] = Half life in Wistar rat plasma at 10 mg/kg, po; type: ADME, organism-based; design: dose 10 mg/kg, route oral; procedure, shortened: as §2
[10] = test system: Rattus norvegicus; assay: Reduction in plasma triglycerides in obese ZDF rat at 30 mg/kg, po for 3 days measured 4 hrs post last dose; type: functional, organism-based; design: dose 30 mg/kg
Procedure, shortened: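 Female obese ZDF rats, eight weeks old, dosed orally for 3 days with 30 mg/kg in 5% ethanol/5% solutol/90% PBS (n = 8); controls got vehicle, with lean controls alongside. Four hours after the last dose, aortic blood taken under isoflurane. Triglycerides measured by GPD-PAP method; means ± SEM.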

[11] = Volume of distribution at steady state in Wistar rat plasma at 3 mg/kg, iv; type: ADME, organism-based; design: dose 3 mg/kg, route intravenous; procedure, shortened: as §1
[12] = target: T1, Peroxisome proliferator-activated receptor alpha (Homo sapiens) (UniProt Q07869); assay: Inhibition of PPARalpha
T1 sequence (whole entry): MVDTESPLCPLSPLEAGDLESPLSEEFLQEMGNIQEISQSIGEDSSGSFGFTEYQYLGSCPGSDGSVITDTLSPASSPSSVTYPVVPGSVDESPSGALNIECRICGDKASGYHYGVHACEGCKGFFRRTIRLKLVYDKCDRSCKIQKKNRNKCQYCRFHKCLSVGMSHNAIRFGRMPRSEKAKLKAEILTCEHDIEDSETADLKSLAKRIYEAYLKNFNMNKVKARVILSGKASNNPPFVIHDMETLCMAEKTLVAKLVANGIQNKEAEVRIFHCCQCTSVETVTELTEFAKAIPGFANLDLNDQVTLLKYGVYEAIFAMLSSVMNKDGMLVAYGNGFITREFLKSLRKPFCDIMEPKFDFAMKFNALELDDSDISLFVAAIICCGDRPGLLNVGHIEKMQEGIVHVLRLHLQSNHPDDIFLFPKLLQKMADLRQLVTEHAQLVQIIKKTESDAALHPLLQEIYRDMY

AUC(0-inf) [1]: 5.6 µM·h | clearance [3]: 26.7 mL/min/kg | Cmax [5]: 21.8 µM | Tmax [6]: 2 h | half-life [7]: 1.5 h | Kp [8]: 6 | half-life [9]: 1.8 h | Vd [11]: 2.6 L/kg | inhibition [12]: inactive
Structure (SMILES): CC(=O)N[C@@H](C)CCc1ccc(Oc2ccc(OC(C)C)nc2)cc1
Activity [2]: Active | IC50 [4]: 400 nM | Activity [10]: Active

Source: ChEMBL document CHEMBL1629448, “Identification and synthesis of novel inhibitors of acetyl-CoA carboxylase with in vitro and in vivo efficacy on fat oxidation” (J Med Chem, 2010)
